This note sets out measurements from ChEMBL document CHEMBL4732104, “Discovery of bardoxolone derivatives as novel orally active necroptosis inhibitors” (Eur J Med Chem, 2021).

Active and inactive are the calls of the source. The rule behind the calls is not given here.

Experiment [1] concerns HT-29. As to the kind of experiment: Anti-necroptotic activity in human HT-29 cells assessed as inhibition of TNFalpha/SM-164/Z-VAD-fmk (TSZ)-induced necroptosis by measuring increase in cell viability at 10 uM measured after 12 hrs in presence of RIPK1/3 inhibitor TAK632 by celltiter-glo luminescent cell viability assay. It is filed as functional, cell-based. The gist of the method: (§1)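 HT-29 cells exposed to test agent combined with a second necroptosis inhibitor, then stimulated with TSZ for 12 h to assess synergy. Viability read by CellTiter-Glo luminescence.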
In general terms: Cellular ATP, detected with luciferase, serves as a proxy for viable cell number.

For experiment [2], the system named is HT-29. Nature of the experiment: Anti-necroptotic activity in human HT-29 cells assessed as inhibition of TNFalpha/SM-164/Z-VAD-fmk (TSZ)-induced necroptosis by measuring increase in cell viability measured after 12 hrs by celltiter-glo luminescent cell viability assay. It is filed as functional, cell-based. Put shortly: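 HT-29 cells pretreated with test agent across a concentration range, then TNF-α (20 ng/mL), Smac mimetic (10 nM) and z-VAD-fmk (20 μM) for 12–16 h. CellTiter-Glo viability. EC50 ± SD from at least three independent experiments.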

Experiment [3] has as its system L929. As to the kind of experiment: Anti-necroptotic activity in mouse L929 cells assessed as inhibition of TNFalpha/Z-VAD-fmk (TZ)-induced necroptosis by measuring increase in cell viability measured after 12 hrs by celltiter-glo luminescent cell viability assay. It is filed as functional, cell-based. The gist of the method: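 Mouse L929 fibroblasts pretreated with test agent, then mouse TNF-α (20 ng/mL) plus z-VAD-fmk (20 μM). Incubation stated as 4 h in table footnote and 12 h in figure legend. CellTiter-Glo viability. EC50 ± SD from at least three independent repeats.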

Experiment [4] relates to HT-29. As to the kind of experiment: Anti-necroptotic activity in human HT-29 cells assessed as inhibition of TNFalpha/SM-164/Z-VAD-fmk (TSZ)-induced necroptosis by measuring increase in cell viability at 10 uM measured after 12 hrs in presence of RIPK3 inhibitor SZM630 by celltiter-glo luminescent cell viability assay. It is filed as functional, cell-based. Put shortly:
as §1

Experiment [5] has as its system HT-29. As to the kind of experiment: Anti-necroptotic activity in human HT-29 cells assessed as inhibition of TNFalpha/SM-164/Z-VAD-fmk (TSZ)-induced necroptosis by measuring increase in cell viability at 10 uM measured after 12 hrs in presence of RIPK1 inhibitor Nec-1 by celltiter-glo luminescent cell viability assay. It is filed as functional, cell-based. The gist of the method:
as §1

Experiment [6] has as its system HT-29. As to the kind of experiment: Anti-necroptotic activity in human HT-29 cells assessed as inhibition of TNFalpha/SM-164/Z-VAD-fmk (TSZ)-induced necroptosis by measuring increase in cell viability at 10 uM measured after 12 hrs in presence of MLKL inhibitor NSA by celltiter-glo luminescent cell viability assay. It is filed as functional, cell-based. The gist of the method: as §1

The target in experiment [7] is T1, Heat shock protein HSP90 (Homo sapiens) (UniProt P07900+P08238). As to the kind of experiment: Inhibition of HSP90 in TNFalpha/SM-164/Z-VAD-fmk (TSZ)-induced human HT-29 cells assessed as reduction in EGFR expression at 10 uM by Western blot analysis. It is filed as cell-based. Particulars: time 0.5-6 hrs. (In general: Immunoblotting shows a protein as a band on a membrane.)

In experiment [8] the target is T1, Heat shock protein HSP90 (Homo sapiens). As to the kind of experiment: Inhibition of HSP90 in TNFalpha/SM-164/Z-VAD-fmk (TSZ)-induced human HT-29 cells assessed as increase in HSP70 expression at 10 uM by Western blot analysis. It is filed as cell-based. Particulars: time 0.5-6 hrs.
The target is the same in experiment [9]. As to the kind of experiment: Inhibition of HSP90 in TNFalpha/SM-164/Z-VAD-fmk (TSZ)-induced human HT-29 cells assessed as reduction in RIPK1 expression at 10 uM preincubated for 30 mins followed by TSZ stimulation and measured after 2 to 6 hrs by Western blot analysis. Conditions: time 2-6.5 hrs. It is filed as cell-based. Put shortly:
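HT-29 cells pretreated 30 min with agent (10 μM), then TSZ for the indicated times. Lysed in RIPA with protease and phosphatase inhibitors, BCA quantified. 30 μg protein run on SDS-PAGE and blotted to PVDF. Blocked in 5% BSA, primary antibodies 1:1000 overnight at 4 °C, secondary 1:8000 for 1 h at room temperature.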

Experiment [10] has the same target. As to the kind of experiment: Inhibition of HSP90 in TNFalpha/SM-164/Z-VAD-fmk (TSZ)-induced human HT-29 cells assessed as reduction in RIPK1-RIPK3 necrosome formation at 10 uM measured after 6 hrs by Western blot analysis. It is filed as cell-based. Put shortly:
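HT-29 cells given agent (10 μM) or DMSO for 6 h under TSZ. Lysed in NP-40 buffer with PMSF, protease inhibitors, β-glycerophosphate, NaF and Na3VO4. Anti-RIPK1 immunoprecipitation overnight at 4 °C, protein A/G capture overnight. Eluates boiled in SDS buffer and resolved on 10% gels for immunoblot.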

The test system of experiment [11] is Mus musculus. Nature of the experiment: Protection against TNFalpha-induced C57BL/6J mouse model of systemic inflammatory response syndrome assessed as reduction in hypothermia at 10 to 20 mg/kg, ig administered via gavage 2 hrs prior to TNFalpha stimulation and measured after 10 to 60 mins by electric thermometric method. It is filed as functional, organism-based. Conditions: dose 10-20 mg/kg, time 2-3 hrs. The gist of the method:
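Female C57BL/6J mice, fasted, n=11 per group. Agent at 10 or 20 mg/kg in 0.5% CMC-Na by gavage 2 h before i.v. mTNF-α (250 µg/kg). z-VAD-fmk i.p. 200 µg at −15 min and 75 µg at +1 h. Body temperature tracked, mean ± S.E.M.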

In experiment [12] the test system is Mus musculus. Nature of the experiment: Protection against TNFalpha-induced C57BL/6J mouse model of systemic inflammatory response syndrome assessed as reduction in IL1beta level at 20 mg/kg, ig administered via gavage 2 hrs prior to TNFalpha stimulation and measured after 6 hrs by ELISA. It is filed as functional, organism-based. Particulars: time 8.0 hrs. The gist of the method: (§2)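 Female C57BL/6J mice, 6–8 weeks, fasted overnight, n=11 per group. Agent suspended in 0.5% CMC-Na, given by oral gavage 2 h before i.v. mTNF-α (250 µg/kg in PBS). z-VAD-fmk i.p. 200 µg 15 min before and 75 µg 1 h after. Serum IL-1β and IL-6 measured by ELISA at 6 h.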
In general terms: An ELISA detects its analyte on a solid surface through an enzyme-linked reagent.

The test system of experiment [13] is Mus musculus. Nature of the experiment: Protection against TNFalpha-induced C57BL/6J mouse model of systemic inflammatory response syndrome assessed as reduction in IL6 level at 20 mg/kg, ig administered via gavage 2 hrs prior to TNFalpha stimulation and measured after 6 hrs by ELISA. It is filed as functional, organism-based. Particulars: time 8.0 hrs. The gist of the method: as §2

Experiment [14] concerns Rattus norvegicus. As to the kind of experiment: Neuroprotective activity in middle cerebral artery occlusion-induced Sprague-Dawley rat model of ischemia-reperfusion injury assessed as neurological deficit score at 100 mg/kg (reference value: 3.71 +/- 0.45). It is filed as functional.
Experiment [15] relates to Rattus norvegicus. As to the kind of experiment: Neuroprotective activity in middle cerebral artery occlusion-induced Sprague-Dawley rat model of ischemia-reperfusion injury assessed as reduction in cerebral infarct volume at 100 mg/kg by TTC staining based microscopic analysis relative to control. It is filed as functional. Details: scale not given: the % may be the effect or the level left. Put shortly: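 Rats: left MCA blocked by monofilament via internal carotid under chloral hydrate (300 mg/kg i.p.), 2 h occlusion, 24 h reperfusion. Groups sham, vehicle, compound 100 mg/kg, nimodipine 1 mg/kg given orally beforehand. Brains cut in 2 mm coronal slices, TTC-stained; unstained area as percent of whole brain area; n = 6.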

In experiment [16] the test system is Rattus norvegicus. As to the kind of experiment: Neuroprotective activity in middle cerebral artery occlusion-induced Sprague-Dawley rat model of ischemia-reperfusion injury assessed as reversal of pathological change at 100 mg/kg by H and E staining based analysis. It is filed as functional, organism-based. Put shortly:
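Rats underwent 2 h MCA filament occlusion, then 24 h reperfusion, agent at 100 mg/kg. Animals perfused with saline and 4% paraformaldehyde. Brains paraffin-embedded and cut into 5 μm coronal sections. Hippocampus and cortex assessed by HE staining.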

The EC50 is the midpoint of the concentration-response curve. With `CC1(C)CC[C@]2(C(=O)n3cnc(-c4cccnc4)c3)CC[C@]3(C)[C@H](C(=O)C=C4[C@@]5(C)C=C(C#N)C(=O)C(C)(C)[C@@H]5CC[C@]43C)[C@@H]2C1`, the inhibition entry in [1], in experiment [4], in [5], in [6], in experiment [9] and in experiment [10] was “Active” throughout. In addition, the inhibition entry in [2], in [3], in experiment [7] and in [8] was “Dose-dependent effect” each time. In addition, the EC50 worked out at 310 nM in experiment [2] (HT-29, 12 h) and 860 nM in [3] (L929, 12 h). The outcome in experiment [11], in experiment [12], in experiment [13] and in [16] was Active. For the same compound, the Activity in experiment [14] was 2.72; in experiment [15], 22.8%.
